An excerpt weighted towards active compounds, which were near 4.4% of everything screened.
HTR2A ag: mouse HTR2A agonism via beta-arrestin recruitment; CHO-K1 mHTR2A beta-arrestin complementation, luminescence; percent of 30 µM serotonin response; AID 624169; activation, % at 7.6 µM; P35363; 360,000 compounds, 0.66% hits;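 active means activation above a run cutoff, the mean activation of all tested compounds plus 3 SD, cut at about 14% in these data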
AHR activator: activates the human aryl hydrocarbon receptor. P35869. AHR-responsive luciferase reporter cells, luminescence. activation, % at 5 µM. 320,000 compounds, 2.5% hits. AID 2796; in the data active means activation above about 47%
AI-2 QS mod: Vibrio harveyi AI-2 quorum sensing modulation; 300,000 compounds, 0.4% hits; activity change, % at 7.5 µM; Vibrio harveyi JMH597 AI-2 luminescence/OD600 ratio, 9 h; active compounds read low; strain lacks LuxN and CqsS sensors; 0 = neutral-control median; in the data active means activity change below about -75%, passing the limit was not always enough;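 further: luminescence divided by OD600 gain over 9 h not by final OD600 alone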
bovine MsrA act: activates bovine MsrA enzyme; purified bovine MsrA, absorbance read-out; activation, % at 10.6 µM; 360,000 compounds, 0.3% hits; in the data active means activation above about 7.5%
Tb MetRS inh: blocks T. brucei methionyl-tRNA synthetase activity | 360,000 compounds, 0.4% hits | inhibition, % at 11.9 µM | purified T. brucei MetRS, ATP depletion, Kinase-Glo luminescence;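 active means inhibition above a per-plate cutoff of the control wells' mean inhibition plus 3 SD, cut at about 5.5% in these data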
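Dosing: 11.9 µM single point; system: parasite MetRS enzyme; technique: luminescence of leftover ATP; times: 15 min enzyme-compound preincubation, 2 h reaction, 10 min detection, 25 °C; replicates: each compound tested once; read-out basis: percent inhibition relative to median high and low control wells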
MsrA inh: bovine MsrA inhibition | purified bovine MsrA, absorbance read-out | inhibition, % at 15.5 µM | 360,000 compounds, 0.75% hits; in the data active means inhibition above about 4.5%
MOR ag counter: OPRM1 agonism in mouse HTR2A counterscreen; 2,300 compounds, 5.3% hits; shares compounds with HTR2A ag; U2OS OPRM1 beta-arrestin PathHunter, luminescence; DMSO 0%, DAMGO 9.3 µM 100%; AID 624380; activation, % at 9.3 µM;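 active means mean activation above the mean of DMSO-only wells plus 3 SD, cut at about 0.5% in these data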
HTR2A ag conf: confirmation of mouse HTR2A serotonin receptor agonists; shares compounds with HTR2A ag; CHO-K1 PathHunter beta-arrestin recruitment, luminescence; DMSO 0%, 30 µM serotonin 100%; activation, % at 7.6 µM; 2,300 compounds, 19% hits; AID 624381;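 active means mean activation across triplicates above the hit threshold derived in the original primary screen, cut at about 15% in these data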
Large screens that a line does not name were inactive (follow-up assays come after a bar, where shown); ! = not confirmed by another sample.

O=C(c1ccc(CS(=O)c2cccc(Cl)c2)o1)N1CCOCC1 (centres undefined)	HTR2A ag 18 | MOR ag counter inactive | HTR2A ag conf inactive
COC(=O)[C@@]1(Cc2ccc(OC)cc2)[C@@H]2[C@@H](CC(=O)[C@H]2CC(=O)C(=O)N(C)C)CN1C(=O)c1ccccc1	HTR2A ag 18.1 | MOR ag counter inactive | HTR2A ag conf inactive
O=C(Cn1cncn1)N/N=C/c1ccncc1	HTR2A ag 23 | MOR ag counter inactive | HTR2A ag conf inactive
CCc1cccc(NC(=O)CCC(=O)N2CCSc3ccccc32)c1	none
COc1ccc(OC)c(S(=O)(=O)N(C)CC(=O)Nc2ccccc2OC)c1	HTR2A ag 15.9 | MOR ag counter inactive | HTR2A ag conf inactive
C[C@H]1CN(C(=O)OC(C)(C)C)CCN1c1ccc(N2CC[C@@H](O)C2)c(C#N)c1	none (no result: HTR2A ag, AHR activator, AI-2 QS mod, bovine MsrA act, Tb MetRS inh)
Cc1cc(C)c(S(=O)(=O)N2C[C@H]3CON(C)[C@H]3C[C@H]2c2ccc(-n3ccnc3)cc2)c(C)c1	none (no result: HTR2A ag, AHR activator, AI-2 QS mod, bovine MsrA act, Tb MetRS inh)
C=CCn1c(COc2ccc(F)cc2)nnc1SC(C)C(=O)NCC1CCCO1 (centres undefined)	none (no result: AI-2 QS mod)
Cc1ccc(N(CC(=O)NC2CCCC2)C(=O)c2c(C)noc2C)cc1C	HTR2A ag 15.0 | MOR ag counter inactive | HTR2A ag conf inactive
CCOCCn1c(SCC(=O)OCc2ccccc2)nc2c1c(=O)[nH]c(=O)n2C	HTR2A ag 17 | MOR ag counter inactive | HTR2A ag conf inactive
CCOC(=O)C(C(=O)N(C)C)c1ncc(C(F)(F)F)cc1Cl (centres undefined)	HTR2A ag 18.8 | MOR ag counter inactive | HTR2A ag conf inactive
Cn1nc(-c2ccc(Cl)cc2)c2cc(C(=O)N3CCCC3)sc21	HTR2A ag 22.3, AHR activator 50.1 | MOR ag counter inactive | HTR2A ag conf inactive
CN1OC[C@@H]2CN(Cc3ccc(Cl)cc3)[C@H](c3ccc(-n4ccnc4)cc3)C[C@@H]21	none (no result: AHR activator, AI-2 QS mod)
N#Cc1ccc(NC(=O)CN2C(=O)NC(Cc3ccccc3)C2=O)cc1 (centres undefined)	none
C#CCOC(=O)c1cc(Cl)c(=O)n(Cc2ccc(Cl)cc2Cl)c1	none
COc1cccc(N2CCN(c3ncnc4c3cnn4-c3ccc(C)cc3C)CC2)c1	HTR2A ag 15.0 | MOR ag counter 3.0 | HTR2A ag conf inactive
Oc1cc2c(cc1O)[C@@H](c1ccccc1)CNCC2	HTR2A ag 19.1 (no result: AHR activator, AI-2 QS mod) | MOR ag counter inactive | HTR2A ag conf 47.5
CCCCn1c(NC(=O)c2ccccc2Cl)c(C#N)c2nc3ccccc3nc21	none
O=C(NCc1ccccn1)c1ccccc1OCc1ccccc1Cl	HTR2A ag 23.6 (no result: AHR activator, AI-2 QS mod) | MOR ag counter inactive | HTR2A ag conf inactive
Cc1cc(C)c(O)c(-c2n[nH]c3c2C(c2cccc(O)c2)N(Cc2ccco2)C3=O)c1 (centres undefined)	HTR2A ag 99.5, AHR activator 65.3 | MOR ag counter inactive | HTR2A ag conf 56.9
COc1ccccc1Nc1nc(N2CCOCC2)nc(N2CCOCC2)n1	HTR2A ag 15.7! | MOR ag counter inactive | HTR2A ag conf inactive
O=C(Nc1ccccc1-c1ccccc1)c1ccccc1	none
O=C(NCc1ccccn1)C(F)(F)C(F)(F)C(=O)NCc1ccccn1	HTR2A ag 14.9 | MOR ag counter inactive | HTR2A ag conf inactive
O=C(N/C(=C\c1ccccc1)C(=O)N1CCOCC1)c1cccc(Br)c1	none
Cc1ccc(C)c2[nH]c(=O)c(CN(CCN3CCCC3)C(=O)Nc3ccc(F)cc3)cc12	HTR2A ag 16.6 | MOR ag counter inactive | HTR2A ag conf inactive
Nc1c(C(=O)N2CCOCC2)sc2nc3c(cc12)CCC3	none
CCn1cc(C(=O)NCCCN2CCCC(C)C2)c(=O)c2cc(S(=O)(=O)N3CCOCC3)ccc21 (centres undefined)	HTR2A ag 21 (no result: AI-2 QS mod) | MOR ag counter inactive | HTR2A ag conf inactive

High-throughput results deposited in PubChem BioAssay by several laboratories.
